The values that follow come from ChEMBL document CHEMBL1142242, “Indanylacetic acid derivatives carrying 4-thiazolyl-phenoxy tail groups, a new class of potent PPAR alpha/gamma/delta pan agonists: synthesis, structure-activity relationship, and in vivo efficacy” (J Med Chem, 2007).

For data set [1], the target named is T1, Peroxisome proliferator-activated receptor delta (Homo sapiens, UniProt Q03181).
T1 sequence (Q03181 whole entry): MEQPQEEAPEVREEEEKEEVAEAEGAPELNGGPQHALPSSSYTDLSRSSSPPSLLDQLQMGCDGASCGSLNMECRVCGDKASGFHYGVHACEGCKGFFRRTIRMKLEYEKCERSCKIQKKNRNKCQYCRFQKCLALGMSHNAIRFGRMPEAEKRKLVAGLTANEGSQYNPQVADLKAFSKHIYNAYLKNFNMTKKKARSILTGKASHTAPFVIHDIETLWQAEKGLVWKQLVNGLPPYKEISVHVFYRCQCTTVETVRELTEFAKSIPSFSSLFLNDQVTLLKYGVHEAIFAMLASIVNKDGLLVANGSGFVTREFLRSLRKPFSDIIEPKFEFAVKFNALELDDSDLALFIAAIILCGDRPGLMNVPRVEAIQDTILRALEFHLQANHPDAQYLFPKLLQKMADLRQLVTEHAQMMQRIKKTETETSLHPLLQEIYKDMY
The experiment in a line: Agonist activity at human PPAR delta by FRET assay. It is filed as functional.

The nature of data set [2]: Aqueous solubility of the compound. It is filed as physicochemical.
Data set [3] has as its target T2, Peroxisome proliferator-activated receptor gamma (Mus musculus, UniProt P37238).
T2 sequence (P37238 whole entry): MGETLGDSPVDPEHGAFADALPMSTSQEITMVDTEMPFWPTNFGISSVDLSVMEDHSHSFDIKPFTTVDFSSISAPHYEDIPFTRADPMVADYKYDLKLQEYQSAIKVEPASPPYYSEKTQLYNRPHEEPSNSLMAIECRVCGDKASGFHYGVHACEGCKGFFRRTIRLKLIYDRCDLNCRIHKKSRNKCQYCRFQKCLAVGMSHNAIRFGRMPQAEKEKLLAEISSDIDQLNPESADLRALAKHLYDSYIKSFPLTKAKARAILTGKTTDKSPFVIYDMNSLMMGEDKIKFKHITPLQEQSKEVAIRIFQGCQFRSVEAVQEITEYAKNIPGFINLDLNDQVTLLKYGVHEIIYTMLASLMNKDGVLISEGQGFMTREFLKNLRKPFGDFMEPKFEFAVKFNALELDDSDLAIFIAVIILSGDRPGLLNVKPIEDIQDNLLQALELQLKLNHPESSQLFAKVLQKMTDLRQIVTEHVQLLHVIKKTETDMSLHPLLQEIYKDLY
The experiment in a line: Agonist activity at PPAR gamma in mouse 3T3L1 cells assessed as increase in insulin receptor by IRBA. It is filed as functional, cell-based, 3T3-L1.

Data set [4] deals with T3, Peroxisome proliferator-activated receptor alpha (Homo sapiens, UniProt Q07869).
T3 sequence (Q07869 whole entry): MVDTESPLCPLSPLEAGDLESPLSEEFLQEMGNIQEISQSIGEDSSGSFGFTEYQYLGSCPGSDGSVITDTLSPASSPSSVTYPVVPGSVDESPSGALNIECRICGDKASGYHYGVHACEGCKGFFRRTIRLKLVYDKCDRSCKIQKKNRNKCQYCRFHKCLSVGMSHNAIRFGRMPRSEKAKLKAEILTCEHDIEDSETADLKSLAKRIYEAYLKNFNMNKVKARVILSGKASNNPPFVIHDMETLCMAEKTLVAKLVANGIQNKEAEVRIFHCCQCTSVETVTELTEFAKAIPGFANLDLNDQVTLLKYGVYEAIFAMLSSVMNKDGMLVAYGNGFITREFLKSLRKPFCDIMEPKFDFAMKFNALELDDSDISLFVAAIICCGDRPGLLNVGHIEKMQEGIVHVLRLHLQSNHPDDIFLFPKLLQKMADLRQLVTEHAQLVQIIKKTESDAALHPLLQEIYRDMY
The experiment in a line: Agonist activity at human PPAR alpha by FRET assay. It is filed as functional. A digest of the protocol: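 Human PPARα ligand binding domain (GST-tagged) association with biotin-labeled co-activator CBP; Eu-labeled anti-GST antibody and streptavidin-APC; incubated 2 h at rt in buffer with or without compound; fluorescence read at 615 or 655 nm emission, 340 nm excitation.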

The next data set addresses Cytochrome P450 1A2 (Homo sapiens, UniProt P05177). The experiment in a line: Inhibition of CYP1A2. It is filed as ADME. Put shortly:
(§1)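 Enzyme assays per CYP isoform (1A2, 2C8, 2D6, 3A4), with turnover of an appropriate fluorescent substrate as read-out; IC₅₀ reported.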

The next data set has as its target Glucocorticoid receptor (Homo sapiens, UniProt P04150). The data set is described as follows: Displacement of [H]dexamethaxone from glucocorticoid receptor in HUH cells. It is filed as cell-based.
The nature of data set [5]: Aqueous solubility at pH 6.8. It counts as physicochemical.
The target in data set [6] is PPAR gamma (Homo sapiens). The experiment in a line: Agonist activity at human PPAR gamma expressed in human preadipocytes assessed as increase in insulin receptor by IRBA.
Data set [7] has as its target T1, Peroxisome proliferator-activated receptor delta. The data set is described as follows: Agonist activity at human PPAR delta expressed in CV1 cells by GAL4 transactivation assay.
The target of the next data set is Cytochrome P450 3A4 (Homo sapiens, UniProt P08684). The data set is described as follows: Inhibition of CYP3A4. It counts as ADME. A digest of the protocol: as §1
Sequence of Cytochrome P450 3A4 (P08684 whole entry): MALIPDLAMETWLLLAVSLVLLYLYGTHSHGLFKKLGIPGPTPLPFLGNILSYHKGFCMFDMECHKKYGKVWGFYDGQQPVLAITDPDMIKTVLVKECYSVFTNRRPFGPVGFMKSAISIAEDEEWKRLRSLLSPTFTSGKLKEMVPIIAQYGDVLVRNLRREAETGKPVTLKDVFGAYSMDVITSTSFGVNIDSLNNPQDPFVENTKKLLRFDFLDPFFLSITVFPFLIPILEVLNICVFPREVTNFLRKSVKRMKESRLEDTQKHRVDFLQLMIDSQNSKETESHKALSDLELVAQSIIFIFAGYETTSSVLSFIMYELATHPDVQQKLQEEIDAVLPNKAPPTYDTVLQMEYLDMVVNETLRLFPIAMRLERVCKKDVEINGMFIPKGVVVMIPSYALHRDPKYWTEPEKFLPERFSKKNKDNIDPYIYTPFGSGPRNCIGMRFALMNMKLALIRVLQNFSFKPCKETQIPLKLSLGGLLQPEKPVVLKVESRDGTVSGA
In data set [8] the target is T4, Peroxisome proliferator-activated receptor alpha (Mus musculus) (UniProt P23204).
T4 sequence (whole entry): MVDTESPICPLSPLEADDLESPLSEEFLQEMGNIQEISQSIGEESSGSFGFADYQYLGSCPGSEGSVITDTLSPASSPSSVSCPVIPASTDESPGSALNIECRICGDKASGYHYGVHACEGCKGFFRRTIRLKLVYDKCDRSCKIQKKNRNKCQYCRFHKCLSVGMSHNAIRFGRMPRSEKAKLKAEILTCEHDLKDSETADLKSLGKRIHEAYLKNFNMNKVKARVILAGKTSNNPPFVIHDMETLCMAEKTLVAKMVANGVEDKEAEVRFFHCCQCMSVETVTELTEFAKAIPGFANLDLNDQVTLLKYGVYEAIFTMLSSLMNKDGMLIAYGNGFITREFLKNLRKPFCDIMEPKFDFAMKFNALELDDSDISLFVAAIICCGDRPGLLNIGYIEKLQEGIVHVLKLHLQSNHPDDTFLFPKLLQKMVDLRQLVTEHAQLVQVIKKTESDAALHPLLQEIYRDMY
The data set is described as follows: (§2) Agonist activity at mouse PPAR alpha. It is filed as functional.

Data set [9] addresses Peroxisome proliferator-activated receptor alpha (Mus musculus, UniProt P23204). Described as §2. It counts as functional.
In a further data set the target is Progesterone receptor (Homo sapiens, UniProt P06401). The experiment in a line: Displacement of [3H]progesterone from progesterone receptor in T47D cells. It counts as cell-based. A digest of the protocol: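 Cytosol from T47D cells incubated overnight at 4 °C with ³H-progesterone at 10 nM final, with or without compound. DMSO defined total binding and 1 µM unlabelled progesterone defined nonspecific binding. Bound and free ligand were separated on a spin plate, and the flow-through was counted by scintillation.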
Sequence of Progesterone receptor (P06401 whole entry): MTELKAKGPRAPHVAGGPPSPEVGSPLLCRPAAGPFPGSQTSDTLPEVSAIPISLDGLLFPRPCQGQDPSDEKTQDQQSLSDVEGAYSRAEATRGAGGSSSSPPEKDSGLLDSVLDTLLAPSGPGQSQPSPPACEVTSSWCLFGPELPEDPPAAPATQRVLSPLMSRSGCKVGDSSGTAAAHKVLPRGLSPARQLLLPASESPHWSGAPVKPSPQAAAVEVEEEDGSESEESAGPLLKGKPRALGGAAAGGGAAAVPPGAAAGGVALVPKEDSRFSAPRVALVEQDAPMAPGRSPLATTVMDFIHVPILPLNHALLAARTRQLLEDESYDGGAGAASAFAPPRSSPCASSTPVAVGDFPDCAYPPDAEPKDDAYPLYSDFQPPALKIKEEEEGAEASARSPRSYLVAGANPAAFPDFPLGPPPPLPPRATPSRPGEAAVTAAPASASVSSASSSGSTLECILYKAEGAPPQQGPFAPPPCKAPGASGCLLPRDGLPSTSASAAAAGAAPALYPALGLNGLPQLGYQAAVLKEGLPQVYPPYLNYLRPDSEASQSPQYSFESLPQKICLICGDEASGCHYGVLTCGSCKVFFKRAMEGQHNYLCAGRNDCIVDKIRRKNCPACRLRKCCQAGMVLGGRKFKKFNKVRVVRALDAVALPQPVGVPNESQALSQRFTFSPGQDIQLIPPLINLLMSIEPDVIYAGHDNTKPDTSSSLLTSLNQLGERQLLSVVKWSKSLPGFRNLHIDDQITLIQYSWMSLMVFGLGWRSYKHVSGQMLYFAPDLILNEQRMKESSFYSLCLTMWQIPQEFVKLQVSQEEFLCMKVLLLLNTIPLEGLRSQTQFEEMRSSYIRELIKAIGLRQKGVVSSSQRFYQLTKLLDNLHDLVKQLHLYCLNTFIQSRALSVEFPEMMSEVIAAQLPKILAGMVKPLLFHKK
(Displacement assays read how much labelled ligand stays bound in the presence of the test substance.)

For data set [10], the target named is Peroxisome proliferator-activated receptor delta (Mus musculus, UniProt P35396). The data set is described as follows: Agonist activity at mouse PPAR delta.
Sequence of Peroxisome proliferator-activated receptor delta (Mus musculus, UniProt P35396) (P35396 whole entry): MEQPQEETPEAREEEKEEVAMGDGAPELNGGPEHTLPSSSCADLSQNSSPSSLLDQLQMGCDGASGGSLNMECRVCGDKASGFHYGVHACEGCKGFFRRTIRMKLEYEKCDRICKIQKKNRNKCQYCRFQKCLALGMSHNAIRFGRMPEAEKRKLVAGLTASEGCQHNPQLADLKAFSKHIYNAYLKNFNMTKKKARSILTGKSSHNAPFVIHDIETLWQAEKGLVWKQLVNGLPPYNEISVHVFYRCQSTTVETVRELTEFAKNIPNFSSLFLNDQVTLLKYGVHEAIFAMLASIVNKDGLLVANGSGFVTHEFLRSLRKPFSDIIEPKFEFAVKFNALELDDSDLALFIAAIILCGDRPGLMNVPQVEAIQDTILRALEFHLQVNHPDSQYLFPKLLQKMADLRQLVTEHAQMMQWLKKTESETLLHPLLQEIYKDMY
The next data set has as its target Estrogen receptor (Mus musculus, UniProt O08537+P19785). The data set is described as follows: Displacement of [3H]O-estradiol from ER in Swiss mouse uteri. It counts as protein assay.
In the next data set the target is Cytochrome P450 2C8 (Homo sapiens, UniProt P10632). The experiment in a line: Inhibition of CYP2C8. It is filed as ADME. Put shortly: as §1
Sequence of Cytochrome P450 2C8 (P10632 whole entry): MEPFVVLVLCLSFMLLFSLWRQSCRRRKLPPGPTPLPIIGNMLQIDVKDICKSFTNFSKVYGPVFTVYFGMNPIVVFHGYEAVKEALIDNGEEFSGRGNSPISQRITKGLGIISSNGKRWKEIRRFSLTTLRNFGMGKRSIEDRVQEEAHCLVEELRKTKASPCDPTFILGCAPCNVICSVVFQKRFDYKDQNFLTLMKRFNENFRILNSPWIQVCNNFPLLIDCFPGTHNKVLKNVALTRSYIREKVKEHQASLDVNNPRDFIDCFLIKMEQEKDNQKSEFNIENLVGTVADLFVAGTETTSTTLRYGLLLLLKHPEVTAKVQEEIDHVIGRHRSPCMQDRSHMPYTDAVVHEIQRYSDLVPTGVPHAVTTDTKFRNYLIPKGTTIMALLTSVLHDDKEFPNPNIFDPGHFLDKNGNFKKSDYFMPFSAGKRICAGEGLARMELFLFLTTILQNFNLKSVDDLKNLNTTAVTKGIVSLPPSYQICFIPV
The target of the next data set is Androgen receptor (Homo sapiens, UniProt P10275). The experiment in a line: Displacement of [3H]dihydrotestosterone from human recombinant androgen receptor expressed in SF9 baculovirus cells.
The nature of data set [11]: Cmax in mouse at 10 mg/kg, po. It counts as ADME, organism-based. Also on record: dose 10 mg/kg, route oral. The following applies: in vivo. A digest of the protocol:
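Mice dosed orally in 0.5% methylcellulose vehicle; plasma Cmax reported.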

Data set [12] concerns the target T5, Peroxisome proliferator-activated receptor alpha (Homo sapiens) (UniProt Q07869).
T5 sequence (whole entry): T3 sequence (Q07869 whole entry)
The experiment in a line: (§3) Agonist activity at human PPAR alpha expressed in CV1 cells by GAL4 transactivation assay. It is filed as functional, cell-based. The following applies: CV-1. A digest of the protocol:
(§4)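 CV-1 cells plated, grown overnight at 37 °C in 5% CO₂, then transfected with GAL4-fused human PPARα ligand binding domain, pFR-LUC and pRL-SV40 reporter DNAs by lipofection. After a further overnight incubation, cells were exposed to compound or vehicle overnight. Activity was read as dual-luciferase reporter signal.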

In data set [13] the target is T3, Peroxisome proliferator-activated receptor alpha. Described as §3. It is filed as functional, cell-based, CV-1. Put shortly:
as §4

A further data set concerns the target Cytochrome P450 2C9 (Homo sapiens, UniProt P11712). The data set is described as follows: Inhibition of CYP2C9. It counts as ADME.
The next data set deals with Cytochrome P450 2D6 (Homo sapiens, UniProt P10635). The data set is described as follows: Inhibition of CYP2D6. It is filed as ADME. A digest of the protocol: as §1
Sequence of Cytochrome P450 2D6 (P10635 whole entry): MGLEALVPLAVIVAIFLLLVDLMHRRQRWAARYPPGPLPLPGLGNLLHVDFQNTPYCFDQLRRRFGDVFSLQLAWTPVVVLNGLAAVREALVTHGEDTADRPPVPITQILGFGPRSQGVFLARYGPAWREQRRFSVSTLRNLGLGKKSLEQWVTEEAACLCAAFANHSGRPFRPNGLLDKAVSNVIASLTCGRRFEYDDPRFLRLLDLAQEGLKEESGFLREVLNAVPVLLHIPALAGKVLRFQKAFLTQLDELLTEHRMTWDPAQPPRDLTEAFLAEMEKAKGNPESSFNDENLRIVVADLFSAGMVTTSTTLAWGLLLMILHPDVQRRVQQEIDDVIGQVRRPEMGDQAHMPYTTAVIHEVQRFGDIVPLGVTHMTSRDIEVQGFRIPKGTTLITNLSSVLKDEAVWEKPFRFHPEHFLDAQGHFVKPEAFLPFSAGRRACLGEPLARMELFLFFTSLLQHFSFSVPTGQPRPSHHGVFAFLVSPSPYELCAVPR

Bounds are passed on as bounds.

Sequence of Cytochrome P450 2C9 (P11712 whole entry): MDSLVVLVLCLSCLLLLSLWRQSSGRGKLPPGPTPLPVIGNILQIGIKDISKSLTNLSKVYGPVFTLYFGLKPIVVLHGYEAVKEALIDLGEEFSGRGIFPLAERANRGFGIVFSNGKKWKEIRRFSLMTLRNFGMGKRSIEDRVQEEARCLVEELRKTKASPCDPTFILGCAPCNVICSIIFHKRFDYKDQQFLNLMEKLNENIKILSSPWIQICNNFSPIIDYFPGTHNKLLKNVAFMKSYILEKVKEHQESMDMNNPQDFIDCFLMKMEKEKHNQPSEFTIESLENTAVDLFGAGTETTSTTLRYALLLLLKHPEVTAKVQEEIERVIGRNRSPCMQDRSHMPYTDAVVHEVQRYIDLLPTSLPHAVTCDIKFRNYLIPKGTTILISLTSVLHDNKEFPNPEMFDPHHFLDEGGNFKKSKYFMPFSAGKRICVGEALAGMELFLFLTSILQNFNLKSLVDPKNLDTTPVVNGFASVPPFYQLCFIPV
Sequence of Glucocorticoid receptor (P04150 whole entry): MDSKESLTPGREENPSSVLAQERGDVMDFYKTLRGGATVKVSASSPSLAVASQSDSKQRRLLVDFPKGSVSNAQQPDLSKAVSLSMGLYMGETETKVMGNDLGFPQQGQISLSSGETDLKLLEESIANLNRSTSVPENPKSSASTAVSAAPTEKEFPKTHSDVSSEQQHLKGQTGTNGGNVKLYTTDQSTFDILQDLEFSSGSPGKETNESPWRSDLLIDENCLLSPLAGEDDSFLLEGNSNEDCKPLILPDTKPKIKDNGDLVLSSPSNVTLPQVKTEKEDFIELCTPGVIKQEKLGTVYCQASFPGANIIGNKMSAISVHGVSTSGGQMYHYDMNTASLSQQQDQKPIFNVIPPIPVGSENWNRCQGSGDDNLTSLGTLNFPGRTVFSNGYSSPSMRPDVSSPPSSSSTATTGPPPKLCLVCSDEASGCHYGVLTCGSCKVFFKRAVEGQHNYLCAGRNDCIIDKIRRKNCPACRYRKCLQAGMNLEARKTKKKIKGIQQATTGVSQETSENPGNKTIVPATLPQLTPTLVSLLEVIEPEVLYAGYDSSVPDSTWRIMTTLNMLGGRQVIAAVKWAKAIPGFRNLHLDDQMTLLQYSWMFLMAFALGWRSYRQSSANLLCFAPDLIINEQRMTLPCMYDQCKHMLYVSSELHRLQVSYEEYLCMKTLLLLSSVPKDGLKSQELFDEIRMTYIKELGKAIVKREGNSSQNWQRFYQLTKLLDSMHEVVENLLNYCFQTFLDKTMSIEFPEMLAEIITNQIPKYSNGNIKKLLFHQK
Sequence of Cytochrome P450 1A2 (P05177 whole entry, canonical isoform): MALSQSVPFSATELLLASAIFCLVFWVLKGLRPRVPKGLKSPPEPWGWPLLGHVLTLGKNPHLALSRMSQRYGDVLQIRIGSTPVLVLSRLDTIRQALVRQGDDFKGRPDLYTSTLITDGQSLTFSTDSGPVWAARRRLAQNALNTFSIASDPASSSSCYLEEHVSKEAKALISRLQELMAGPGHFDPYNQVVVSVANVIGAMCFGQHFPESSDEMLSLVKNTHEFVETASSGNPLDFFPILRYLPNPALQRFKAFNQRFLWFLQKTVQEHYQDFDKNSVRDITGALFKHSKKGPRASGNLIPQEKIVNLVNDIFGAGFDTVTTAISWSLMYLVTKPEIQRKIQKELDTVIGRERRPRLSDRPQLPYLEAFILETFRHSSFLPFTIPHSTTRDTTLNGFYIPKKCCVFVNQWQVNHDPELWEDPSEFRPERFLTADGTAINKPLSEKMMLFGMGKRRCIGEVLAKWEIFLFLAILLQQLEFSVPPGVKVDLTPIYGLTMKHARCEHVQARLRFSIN

The term EC50 denotes the concentration giving half of the maximal effect. What is called solubility is how much of the substance goes into solution per volume. High values mean a readily soluble substance, low ones a poorly soluble substance. `CCCc1c(OCCCOc2ccc3c(c2)CC[C@H]3CC(=O)O)ccc2c(C(F)(F)F)noc12`: the figures for the EC50 in data set [1], in [3] and in [4] were 6 nM, 42 nM and 192 nM, respectively. The solubility in data set [2] was less than 1 µM.

The term IC50 denotes the midpoint of a concentration-inhibition curve. A low value points to greater potency in that assay. A word on the Cmax: it is the highest concentration seen after dosing. Take `CCCc1cc(-c2nc3c(s2)CCCC3)ccc1OCCCOc1ccc2c(c1)CC[C@H]2CC(=O)O`: the IC50 against Cytochrome P450 1A2, at Cytochrome P450 3A4, at Cytochrome P450 2C8, at Cytochrome P450 2C9 and against Cytochrome P450 2D6 was more than 10000 nM each time. For the same compound, the EC50 at Glucocorticoid receptor is more than 10000 nM; in data set [6], 81 nM; in [7], 2.6 nM; in [9] it was 7700 nM; at Progesterone receptor, more than 10000 nM; in data set [10], 8.6 nM. Besides, the half-maximal effective concentration (EC50) was 1.9 nM in data set [1]; more than 10000 nM on Estrogen receptor; 12 nM in data set [3]; more than 10000 nM on Androgen receptor; 5 nM in [13]; 43 nM in [4]. The compound further showed a solubility in data set [5] of less than 5 µM. Further, the Activity came out at 79% in [8] and 100% in [12]. In addition, in [11], the highest level (Cmax) was 5.1 µM.
